Measured values as given in ChEMBL document CHEMBL3102706, “Natural occurrence of organofluorine and other constituents from Streptomyces sp. TC1” (J Nat Prod, 2014).
Active and inactive are the calls of the source. No cut-off for these calls is given here.

Assays:
[1] = Antioxidant activity assessed as hydroxyl radical scavenging activity after 15 mins by spectrophotometric analysis; format: functional
[2] = system: Radical scavenging activity; assay: Antioxidant activity assessed as DPPH radical scavenging activity; format: functional
[3] = Antioxidant activity assessed as superoxide radical scavenging activity by NBT reduction assay; format: functional
[4] = Antioxidant activity assessed as EDTA equivalent of chelating effect after 10 mins by spectrophotometric analysis; format: functional
Outline: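 Ferrous-ion chelation: compounds or EDTA standard added to 2 mmol/L FeCl2 solution, then 5 mmol/L ferrozine added to start reaction. Mixture shaken vigorously and left 10 min at room temperature. Absorbance read at 562 nm. Activity expressed as mg EDTA equivalent/g.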

[5] = Antioxidant activity assessed as trolox equivalents of ABTS radical scavenging activity after 30 mins by TEAC assay; format: functional
Outline: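 ABTS (7 mM in water) was oxidized with 2.45 mM potassium persulfate (final) for 12–16 h in the dark at room temperature. The radical was diluted in ethanol to A734 0.700 ± 0.02 at 30 °C, then added to sample or Trolox standards (final 0–15 μM). A734 was read at 30 °C, 30 min after mixing. Results are given as μmol Trolox equivalent/g.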

HCT-116 = assay: Cytotoxicity against human HCT116 cells; format: functional, cell-based
HeLa = assay: Cytotoxicity against human HeLa cells; format: functional, cell-based
DNA [6] = assay: Binding affinity to calf thymus DNA by absorption titration; conditions: Bos taurus
DNA [7] = assay: Displacement of ethidium bromide from calf thymus DNA by spectrometric analysis; format: nucleic-acid assay; conditions: Bos taurus
Outline: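 Competitive EtBr displacement from CT-DNA monitored by emission spectroscopy. Kq taken as slope of I0/I versus [Q]. Kapp obtained from KEB[EB] = Kapp[compound], using compound concentration giving 50% loss of EB fluorescence, KEB = 1.0 × 10^7 M−1, [EB] = 5 μM.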

AGS = assay: Cytotoxicity against human AGS cells; format: functional, cell-based
Albumin = Albumin (Bos taurus, UniProt P02769); assay: Binding affinity to bovine serum albumin at 25 uM by fluorescence spectra analysis; format: ADME; conditions: cattle, isolated protein
Sequence of Albumin (P02769 whole entry): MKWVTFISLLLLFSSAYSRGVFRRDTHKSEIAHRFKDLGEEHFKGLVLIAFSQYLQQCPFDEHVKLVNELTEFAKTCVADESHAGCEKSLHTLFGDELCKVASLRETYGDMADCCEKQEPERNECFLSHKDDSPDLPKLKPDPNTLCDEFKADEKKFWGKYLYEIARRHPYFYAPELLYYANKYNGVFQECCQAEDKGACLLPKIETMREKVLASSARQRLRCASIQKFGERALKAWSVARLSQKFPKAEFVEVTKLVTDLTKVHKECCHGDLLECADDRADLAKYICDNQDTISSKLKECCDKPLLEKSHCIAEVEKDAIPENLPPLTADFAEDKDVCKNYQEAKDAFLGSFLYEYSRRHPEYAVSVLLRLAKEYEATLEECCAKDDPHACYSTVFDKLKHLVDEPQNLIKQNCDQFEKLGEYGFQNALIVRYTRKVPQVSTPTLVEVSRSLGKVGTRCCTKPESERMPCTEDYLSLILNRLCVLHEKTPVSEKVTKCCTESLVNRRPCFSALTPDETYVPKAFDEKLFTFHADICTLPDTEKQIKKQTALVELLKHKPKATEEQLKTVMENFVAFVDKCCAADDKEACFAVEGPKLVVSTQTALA

| SMILES | IC50 [1] [µM] | IC50 [2] [µM] | IC50 [3] [µM] | Kb (DNA [6]) [×10⁴ /M] | Kapp (DNA [7]) [×10⁵ /M] | Kq (DNA [7]) [×10⁴ /M] | Activity (Albumin) | Activity [4] [mg/g] | Activity [5] [µmol/g] | Activity (HCT-116) | Activity (HeLa) | Activity (AGS) |
| --- | --- | --- | --- | --- | --- | --- | --- | --- | --- | --- | --- | --- |
| Cc1cc(C(C)(C)C)c(O)c(C(C)(C)C)c1 [BUTYLATED HYDROXYTOLUENE] | 11.5 | 4.5 | 8.6 | – | – | – | – | 15.4 | 6050 | – | – | – |
| CC(C)(C)c1cc(CCC(=O)O)cc(C(C)(C)C)c1F | 25.8 | 8.4 | 8.4 | 3.13 | 1.6 | 1.71 | Active | 4.5 | 6740 | inactive | inactive | inactive |
| CC(C)C[C@H](NC(=O)[C@@H](O)C[C@H](N)CN)C(N)=O | 35.5 | 34.7 | 34.6 | 2.36 | 0.13 | 0.26 | Active | 11.9 | 4090 | inactive | inactive | inactive |

The remaining molecules from weak to strong by IC50 [1], led by results:

| IC50 [1] [µM] | IC50 [2] [µM] | IC50 [3] [µM] | Kb (DNA [6]) [×10⁴ /M] | Kapp (DNA [7]) [×10⁵ /M] | Kq (DNA [7]) [×10⁴ /M] | Activity (Albumin) | SMILES | Activity [4] [mg/g] | Activity [5] [µmol/g] | Activity (HCT-116) | Activity (HeLa) | Activity (AGS) |
| --- | --- | --- | --- | --- | --- | --- | --- | --- | --- | --- | --- | --- |
| 31.1 | 14.9 | 32.8 | 2.23 | 0.34 | 0.68 | Active | C=CCC(CC=C)(CC=C)c1ccc(CCCCCCCCC)cc1O | 8.4 | 4020 | inactive | inactive | inactive |
| 19.4 | 4.7 | 4.7 | – | – | – | – | C[C@@H]1O[C@@H](OC[C@H]2O[C@@H](Oc3c(-c4ccc(O)c(O)c4)oc4cc(O)cc(O)c4c3=O)[C@H](O)[C@@H](O)[C@@H]2O)[C@H](O)[C@H](O)[C@H]1O [RUTIN] | 18.5 | 10100 | – | – | – |
